Results on 4 molecules are retold here after publication PMC12811664 (Angewandte Chemie (International Ed. in English), 2025).

In one assay the target is T1, DC-SIGN ECD K373R (Homo sapiens, UniProt Q9NNX6, K373R).
T1 sequence (Q9NNX6 64-404 K373R): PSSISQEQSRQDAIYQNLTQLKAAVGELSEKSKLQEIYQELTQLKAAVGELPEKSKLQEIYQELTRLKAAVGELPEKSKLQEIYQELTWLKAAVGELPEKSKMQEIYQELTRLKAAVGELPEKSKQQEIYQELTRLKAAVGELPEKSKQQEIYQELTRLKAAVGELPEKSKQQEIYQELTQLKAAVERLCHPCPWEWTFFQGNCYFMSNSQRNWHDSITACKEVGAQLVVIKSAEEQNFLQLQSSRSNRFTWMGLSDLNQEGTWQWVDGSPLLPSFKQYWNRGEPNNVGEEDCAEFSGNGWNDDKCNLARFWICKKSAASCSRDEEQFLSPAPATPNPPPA
As to the kind of experiment: HRP binding assay with Lys mutant K373R. The assay is classed as biochemical.

Another assay concerns the target T2, DC-SIGN ECD K340R (Homo sapiens, UniProt Q9NNX6, K340R).
T2 sequence (Q9NNX6 64-404 K340R): T1 sequence (Q9NNX6 64-404 K373R) with K277R, R310K
Briefly: HRP binding assay with Lys mutant K340R. The assay is classed as biochemical.

The target in a further assay is T3, DC-SIGN CRD M270F (Homo sapiens, UniProt Q9NNX6, M270F).
T3 sequence (Q9NNX6 253-404 M270F): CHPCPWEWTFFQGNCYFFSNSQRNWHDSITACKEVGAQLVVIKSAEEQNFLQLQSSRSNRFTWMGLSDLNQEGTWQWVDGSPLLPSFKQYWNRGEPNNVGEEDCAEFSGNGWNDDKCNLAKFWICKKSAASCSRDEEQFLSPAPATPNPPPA
Briefly: Dynamic light scattering of modified protein, M270F mutant. The conditions noted are these: secondary site blocked.

A further assay addresses T4, DC-SIGN ECD K295R (Homo sapiens, UniProt Q9NNX6, K295R).
T4 sequence (Q9NNX6 64-404 K295R): T1 sequence (Q9NNX6 64-404 K373R) with K232R, R310K
As to the kind of experiment: HRP binding assay with Lys mutant K295R. It is filed as biochemical.

A further assay deals with T5, DC-SIGN CRD (Homo sapiens, UniProt Q9NNX6).
T5 sequence (Q9NNX6 253-404): T3 sequence (Q9NNX6 253-404 M270F) with F18M
Briefly: Grating-coupled interferometry. The assay is classed as binding. The following applies: mannose-PEG3 sensor; for EC50: EC50, GCI binding response, overnight incubation at RT.

For a further assay, the target named is T6, DC-SIGN ECD (Homo sapiens, UniProt Q9NNX6).
T6 sequence (Q9NNX6 64-404): T1 sequence (Q9NNX6 64-404 K373R) with R310K
As to the kind of experiment: Plate-based horseradish peroxidase. It is filed as biochemical. The procedure, abridged: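 Purified DC-SIGN extracellular domain immobilized on plates. Incubated overnight at 4 °C or room temperature with test compound at 0.5 mM for the screen, or at a concentration series for dose-response (overnight, RT, or varied incubation times). After washing, HRP added; it binds via its own glycans. Bound HRP read by peroxidase activity relative to DMSO control. Hit cutoff ≥50% change. EDTA, mannan and mannose used as controls. Mean of three biological replicates.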

The target of another assay is T7, DC-SIGN CRD wild type (Homo sapiens, UniProt Q9NNX6).
T7 sequence (Q9NNX6 253-404): T3 sequence (Q9NNX6 253-404 M270F) with F18M
As to the kind of experiment: Dynamic light scattering of modified protein. The conditions noted are these: protein-compound ratios up to 1:10.

Substitutions are numbered along the chain they refer to.

One may read the EC50 as the concentration needed to bring the measured effect to its halfway point. Higher therefore signals lower potency in that assay. On to `O=C(ON1C(=O)CCC1=O)c1cc(C(F)(F)F)cc(C(F)(F)F)c1` [Compound 11, 2,5-dioxopyrrolidin-1-yl 3,5-bis(trifluoromethyl)benzoate], for which the “activity (EC50) on mutant compared to the wild type, HRP assay” value at DC-SIGN ECD K373R, on DC-SIGN ECD K340R and on DC-SIGN ECD K295R was “No change in EC50” throughout. In addition, the “change of protein hydrodynamic size upon modification (DLS)” value at DC-SIGN CRD M270F is “lack of oligomerization”; on DC-SIGN CRD wild type, “induces oligomerization”. The results for the 50% effective concentration (EC50) at DC-SIGN CRD and at DC-SIGN ECD were 200 µM and 30 µM, respectively.

For the molecule `O=Cc1cc2ccccc2cc1C=O` [Compound 30, naphthalene‐2,3‐dicarbaldehyde], the “screening outcome, activity change compared to the DMSO control” value at DC-SIGN ECD (0.5 mM compound, overnight, cutoff ∼50% activity change) was “potential inhibitor”.

Regarding `COc1c(Nc2cc(C(F)(F)F)cc(C(F)(F)F)c2)c(=O)c1=O` [Compound 33, 3-((3,5-bis(trifluoromethyl)phenyl)amino)-4-methoxycyclobut-3-ene-1,2-dione], the “activity (EC50) on mutant compared to the wild type, HRP assay” value is on record as “drastically reduced activity” at DC-SIGN ECD K373R, “EC50s similar to that of the wild type” on DC-SIGN ECD K340R and “EC50s similar to that of the wild type” at DC-SIGN ECD K295R. On DC-SIGN CRD, this molecule gave an EC50 of 100 µM. For the same molecule, the “Hill slope (nH), GCI” value at DC-SIGN CRD is “≈ 1”. For the same molecule, the “time dependency of dose-response after varying incubation times, HRP assay” value at DC-SIGN ECD (reaction quenched at different time points) is given as “clear time dependency”. At DC-SIGN CRD wild type, the “change of protein hydrodynamic size upon modification (DLS)” value was “no increase in size”.

For orientation: IC50 means the concentration that gives 50% inhibition. Lower therefore signals greater potency in that assay. On DC-SIGN ECD, `OC[C@H]1OC(O)[C@@H](O)[C@@H](O)[C@@H]1O` (stereo partly shown) [mannose, reference compound] had a concentration for half-maximal inhibition (IC50) of 11400 µM.
